Results on two compounds are retold here after ChEMBL document CHEMBL1155063 (Bioorg Med Chem, 2008).

Activity calls are given as the source filed them. The calls are words filed in the database; no cut-off is given here.

The target in data set [1] is T1, Telomerase reverse transcriptase (Homo sapiens, UniProt O14746). Put plainly: Inhibition of telomerase in human H1299 cells at 1 to 20 uM by TRAP assay. The class given is cell-based. An outline of the steps: (§1)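 Modified TRAP assay using 2 µg total lysate from H1299 lung cancer cells as the telomerase source. Compounds were tested at 1, 5, 10 and 20 µM. Products were resolved on 10% polyacrylamide gels and stained with SYBR Green. A Taq-polymerase internal control was included, along with positive and negative controls.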

A short description of data set [2]: Cytotoxicity against human H1299 cells at 100 uM after 48 hrs by MTT assay realtive to control. It is filed as functional. The note with it: NCI-H1299, 48 h. In short, it runs like this: (§2)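 H1299 non-small-cell lung cells were kept in RPMI 1640 with 10% FBS and penicillin/streptomycin at 37 °C under 5% CO2. About 2 × 10^3 cells per well were pre-incubated for 24 h. Compound was added from freshly made DMSO solution diluted in complete medium and left for 48 h. MTT was then added for 4 h at 37 °C, followed by 20% SDS/50% DMF lysis buffer for 16 h at 37 °C, and absorbance read at 550 nm.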

The nature of data set [3]: Cytotoxicity against human H1299 cells at 10 uM after 48 hrs by MTT assay realtive to control. It is filed as functional. The note with it: NCI-H1299, 48 h. An outline of the steps:
as §2

A short description of data set [4]: Cytotoxicity against human TERT immortalized BJ1 cells at 100 uM after 48 hrs by MTT assay relative to control. It is filed as cell-based, BJ. An outline of the steps: (§3)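 hTERT-immortalized BJ1 fibroblasts were grown in DMEM with 10% FCS, 1 mM pyruvate and 4 mM […]. Cells (about 2 × 10^3 per well) were seeded and held 24 h at 37 °C. Compounds were freshly dissolved in DMSO, diluted into medium and left on the cells 48 h. MTT was added for 4 h, then SDS/DMF lysis buffer for 16 h. Absorbance was read at 550 nm and expressed relative to untreated cells (100%).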

Data set [5] is described as follows: Cytotoxicity against human TERT immortalized BJ1 cells at 10 uM after 48 hrs by MTT assay relative to control. It is filed as cell-based, BJ. In short, it runs like this:
as §3

Data set [6] can be described thus: Cytotoxicity against human TERT immortalized BJ1 cells at 1 uM after 48 hrs by MTT assay relative to control. It is filed as cell-based, BJ. An outline of the steps: as §3
Data set [7] concerns the target T1, Telomerase reverse transcriptase. Put plainly: Inhibition of G-quadruplex-induced human TERT in H1299 cells by TRAP assay. The class given is cell-based. In short, it runs like this:
as §1

Data set [8] is described as follows: Cell viability of human H1299 cells at 1 uM after 48 hrs by MTT assay relative to control. The note with it: NCI-H1299, 48 h.
Data set [9] concerns the target T1, Telomerase reverse transcriptase. The experiment in a line: Effect on human TERT expressed in H1299 cells at 1 uM after 24 hrs by SEAP assay relative to control.
Data set [10] has the same target. Put plainly: Effect on human TERT expressed in H1299 cells at 10 uM after 24 hrs by SEAP assay relative to control.
The target is the same in data set [11]. The experiment in a line: Effect on human TERT expressed in H1299 cells at 100 uM after 24 hrs by SEAP assay relative to control.
The target is the same in data set [12]. Put plainly: Effect on human TERT expressed in BJ1 cells at 1 uM after 24 hrs by SEAP assay realtive to control. The note with it: BJ.
Data set [13] has the same target. The experiment in a line: Effect on human TERT expressed in BJ1 cells at 10 uM after 24 hrs by SEAP assay relative to control. The following applies: BJ.
Data set [14] has the same target. The experiment in a line: Effect on human TERT expressed in BJ1 cells at 100 uM after 24 hrs by SEAP assay relative to control. The note with it: BJ.

T1 sequence (O14746 whole entry): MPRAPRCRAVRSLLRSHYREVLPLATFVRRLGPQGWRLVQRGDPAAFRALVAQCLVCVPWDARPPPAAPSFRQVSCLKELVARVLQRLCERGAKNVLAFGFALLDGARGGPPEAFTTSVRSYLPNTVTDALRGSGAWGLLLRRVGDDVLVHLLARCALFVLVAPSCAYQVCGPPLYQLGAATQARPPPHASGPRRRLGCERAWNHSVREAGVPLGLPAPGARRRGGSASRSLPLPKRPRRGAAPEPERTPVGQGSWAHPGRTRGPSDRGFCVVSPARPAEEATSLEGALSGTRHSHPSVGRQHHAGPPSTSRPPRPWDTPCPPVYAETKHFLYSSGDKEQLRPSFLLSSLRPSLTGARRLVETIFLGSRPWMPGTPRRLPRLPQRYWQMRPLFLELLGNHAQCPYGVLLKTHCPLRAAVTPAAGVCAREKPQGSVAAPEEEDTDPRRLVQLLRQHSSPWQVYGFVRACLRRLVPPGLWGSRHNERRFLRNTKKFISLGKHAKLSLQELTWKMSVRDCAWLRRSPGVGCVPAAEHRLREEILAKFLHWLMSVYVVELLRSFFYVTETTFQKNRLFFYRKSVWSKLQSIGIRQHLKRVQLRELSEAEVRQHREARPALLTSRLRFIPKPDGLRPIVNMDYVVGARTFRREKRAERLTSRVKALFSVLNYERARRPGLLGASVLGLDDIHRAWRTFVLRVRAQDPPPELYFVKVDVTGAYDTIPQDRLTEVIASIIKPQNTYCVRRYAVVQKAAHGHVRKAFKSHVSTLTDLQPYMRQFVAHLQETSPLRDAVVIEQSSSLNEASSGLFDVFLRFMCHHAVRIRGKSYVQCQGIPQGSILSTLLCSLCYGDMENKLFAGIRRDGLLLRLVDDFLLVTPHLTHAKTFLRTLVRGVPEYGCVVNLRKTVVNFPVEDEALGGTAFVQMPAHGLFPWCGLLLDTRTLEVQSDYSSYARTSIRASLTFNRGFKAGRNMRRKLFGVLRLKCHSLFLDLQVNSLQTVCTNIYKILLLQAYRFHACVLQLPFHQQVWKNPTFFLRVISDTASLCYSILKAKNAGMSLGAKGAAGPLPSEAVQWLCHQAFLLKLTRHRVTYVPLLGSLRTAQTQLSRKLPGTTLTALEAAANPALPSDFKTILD

Regarding `O=C(CCN1CCCCC1)Nc1ccc2c(c1)C(=O)c1cc(NC(=O)CCN3CCCCC3)ccc1C2=O`, the result in data set [1] was Active. The viability at 100 µM in data set [2] worked out at 18%. This compound came in with a viability at 10 µM in [3] of 44%. Also, the viability at 48 h, 100 µM in [4] stood at 41%. In data set [5], this compound returned a viability at 48 h, 10 µM of 54%. Moreover, the viability at 48 h, 1 µM in [6] was determined as 92%. Further, half-maximal inhibition in data set [7] (IC50) was put at 8.4 µM. The same compound registered a cell viability at 1 µM in [8] of 87%. In addition, the residual activity in data set [9] stood at 55%; in data set [10], 33%; in [11] it was 25%.

`CN(C)CCC(=O)Nc1ccc2c(c1)C(=O)c1cc(NC(=O)CCN(C)C)ccc1C2=O`: the result in data set [1] was Active. The viability at 100 µM in data set [2] was found to be 1%. This compound returned a viability at 10 µM in [3] of 53%. In data set [4], this compound came in with a viability at 48 h, 100 µM of 22%. The compound further displayed a viability at 48 h, 10 µM in data set [5] of 30%. The compound further displayed a viability at 48 h, 1 µM in [6] of 94%. In data set [8], this compound registered a cell viability at 1 µM of 1%. Besides, the residual activity came to 86% in data set [12]; 61% in data set [13]; 5% in data set [9]; 38% in data set [14]; 13% in [10]; 1% in data set [11].
